According to ChEMBL document CHEMBL3774311, “Synthesis and in vitro antitumour activity of tiazofurin analogues with nitrogen functionalities at the C-2' position” (Eur J Med Chem, 2016):

Tests used:
[1] = system: K562; experiment: Induction of specific apoptosis in human K562 cells after 72 hrs by annexin V-FITC/propidium iodide staining based flow cytometry; format: functional; parameters: concentration or dose not given beside the values
Outline: (§1)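 K562 cells treated 24 or 72 h, double-stained with Annexin V-FITC/PI and analysed by flow cytometry to give percentages of live, apoptotic and necrotic cells; apoptotic and necrotic responses expressed as specific apoptosis or specific necrosis (%).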

[2] = system: K562; experiment: Induction of apoptosis in human K562 cells assessed as Bax protein level after 72 hrs by Western blotting method (reference value: 32.81%); format: functional
[3] = system: K562; experiment: Induction of apoptosis in human K562 cells assessed as caspase 3 level after 24 hrs by Western blotting method (reference value: 42.77%); format: functional
[4] = system: K562; experiment: Induction of cell cycle arrest in human K562 cells assessed as accumulation at Sub-G1 phase after 72 hrs by propidium iodide staining-based flow cytometry (reference value: 3.04%); format: functional
Outline: (§2)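 Exponentially growing K562 cells treated 24 or 72 h; cells stained with propidium iodide and cell-cycle distribution (sub-G1, G0/G1, S, G2/M, %) measured by flow cytometry; untreated cells as control.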

[5] = system: K562; experiment: Induction of apoptosis in human K562 cells assessed as necrotic cells after 72 hrs by annexin V-FITC/propidium iodide staining based flow cytometry (reference value: 7.23%); format: functional; outline: as §1
[6] = system: K562; experiment: Induction of cell cycle arrest in human K562 cells assessed as accumulation at G2/M phase after 24 hrs by propidium iodide staining-based flow cytometry (reference value: 14.29%); format: functional; outline: as §2
[7] = system: K562; experiment: Induction of apoptosis in human K562 cells assessed as late apoptotic cells after 24 hrs by annexin V-FITC/propidium iodide staining based flow cytometry (reference value: 4.58%); format: functional; outline: as §1
[8] = system: K562; experiment: Induction of cell cycle arrest in human K562 cells assessed as accumulation at Sub-G1 phase after 24 hrs by propidium iodide staining-based flow cytometry (reference value: 1.05%); format: functional; outline: as §2
[9] = system: K562; experiment: Induction of specific necrosis in human K562 cells after 24 hrs by annexin V-FITC/propidium iodide staining based flow cytometry; format: functional; parameters: concentration or dose not given beside the values; outline: as §1
[10] = system: K562; experiment: Induction of apoptosis in human K562 cells assessed as necrotic cells after 24 hrs by annexin V-FITC/propidium iodide staining based flow cytometry (reference value: 1.50%); format: functional; outline: as §1
[11] = system: K562; experiment: Induction of cell cycle arrest in human K562 cells assessed as accumulation at S phase after 24 hrs by propidium iodide staining-based flow cytometry (reference value: 48.38%); format: functional; outline: as §2
[12] = system: HeLa; experiment: Antiproliferative activity against human HeLa cells after 72 hrs by MTT assay; format: functional, cell-based
Outline: (§3)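 Human tumour lines and MRC-5 foetal lung fibroblasts (normal-cell comparator) exposed to compounds for 72 h; viability read by standard MTT assay. IC50 taken as concentration inhibiting growth by 50% versus untreated control; means of three independent experiments, coefficients of variation under 10%.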

[13] = system: Raji; experiment: Antiproliferative activity against human Raji cells after 72 hrs by MTT assay; format: functional, cell-based; outline: as §3
[14] = system: K562; experiment: Induction of apoptosis in human K562 cells assessed as living cells after 24 hrs by annexin V-FITC/propidium iodide staining based flow cytometry (reference value: 85.85%); format: functional; outline: as §1
[15] = system: K562; experiment: Induction of apoptosis in human K562 cells assessed as caspase 3 level after 72 hrs by Western blotting method (reference value: 17.05%); format: functional
[16] = system: K562; experiment: Induction of apoptosis in human K562 cells assessed as Bcl2 protein level after 24 hrs by Western blotting method (reference value: 22.81%); format: functional
[17] = system: K562; experiment: Induction of cell cycle arrest in human K562 cells assessed as accumulation at G0/G1 phase after 72 hrs by propidium iodide staining-based flow cytometry (reference value: 45.92%); format: functional; outline: as §2
[18] = system: K562; experiment: Induction of apoptosis in human K562 cells assessed as living cells after 72 hrs by annexin V-FITC/propidium iodide staining based flow cytometry (reference value: 84.31%); format: functional; outline: as §1
[19] = system: K562; experiment: Induction of cell cycle arrest in human K562 cells assessed as accumulation at S phase after 72 hrs by propidium iodide staining-based flow cytometry (reference value: 35.73%); format: functional; outline: as §2
[20] = system: K562; experiment: Induction of cell cycle arrest in human K562 cells assessed as accumulation at G2/M phase after 72 hrs by propidium iodide staining-based flow cytometry (reference value: 15.31%); format: functional; outline: as §2
[21] = system: K562; experiment: Induction of specific apoptosis in human K562 cells after 24 hrs by annexin V-FITC/propidium iodide staining based flow cytometry; format: functional; parameters: concentration or dose not given beside the values; outline: as §1
[22] = system: K562; experiment: Induction of cell cycle arrest in human K562 cells assessed as accumulation at G0/G1 phase after 24 hrs by propidium iodide staining-based flow cytometry (reference value: 36.28%); format: functional; outline: as §2
[23] = system: K562; experiment: Induction of apoptosis in human K562 cells assessed as early apoptotic cells after 72 hrs by annexin V-FITC/propidium iodide staining based flow cytometry (reference value: 3.22%); format: functional; outline: as §1
[24] = system: K562; experiment: Induction of apoptosis in human K562 cells assessed as cleaved PARP level after 24 hrs by Western blotting method (reference value: 36.17%); format: functional
[25] = Antiproliferative activity against human HL60 cells after 72 hrs by MTT assay; format: functional, cell-based, HL-60; outline: as §3
[26] = system: K562; experiment: Induction of specific necrosis in human K562 cells after 72 hrs by annexin V-FITC/propidium iodide staining based flow cytometry; format: functional; parameters: concentration or dose not given beside the values; outline: as §1
[27] = system: K562; experiment: Induction of apoptosis in human K562 cells assessed as cleaved PARP level after 72 hrs by Western blotting method (reference value: 18.36%); format: functional
[28] = system: K562; experiment: Induction of apoptosis in human K562 cells assessed as Bax protein level after 24 hrs by Western blotting method (reference value: 16.13%); format: functional
[29] = system: K562; experiment: Induction of apoptosis in human K562 cells assessed as Bcl2 protein level after 72 hrs by Western blotting method (reference value: 7.90%); format: functional
[30] = system: K562; experiment: Induction of apoptosis in human K562 cells assessed as early apoptotic cells after 24 hrs by annexin V-FITC/propidium iodide staining based flow cytometry (reference value: 8.09%); format: functional; outline: as §1
[31] = system: K562; experiment: Induction of apoptosis in human K562 cells assessed as late apoptotic cells after 72 hrs by annexin V-FITC/propidium iodide staining based flow cytometry (reference value: 5.24%); format: functional; outline: as §1
[32] = system: K562; experiment: Antiproliferative activity against human K562 cells after 72 hrs by MTT assay; format: functional, cell-based; outline: as §3
[33] = system: HT-29; experiment: Antiproliferative activity against human HT-29 cells after 72 hrs by MTT assay; format: functional, cell-based; details: HT-29, 72 h; outline: as §3
[34] = system: MRC5; experiment: Cytotoxicity against human MRC5 cells after 72 hrs by MTT assay; format: cell-based; details: MRC5, 72 h; outline: as §3
[35] = system: MCF7; experiment: Antiproliferative activity against human MCF7 cells after 72 hrs by MTT assay; format: functional, cell-based; details: MCF7, 72 h; outline: as §3
[36] = system: Jurkat; experiment: Antiproliferative activity against human Jurkat cells after 72 hrs by MTT assay; format: functional, cell-based; outline: as §3

| SMILES | Activity [1] [%] | Activity [2] [%] | Activity [3] [%] | Activity [4] [%] | Activity [5] [%] | Activity [6] [%] | Activity [7] [%] | Activity [8] [%] | Activity [9] [%] | Activity [10] [%] | Activity [11] [%] | Activity [14] [%] | Activity [15] [%] | Activity [16] [%] | Activity [17] [%] | Activity [18] [%] | Activity [19] [%] | Activity [20] [%] | Activity [21] [%] | Activity [22] [%] | further results |
| --- | --- | --- | --- | --- | --- | --- | --- | --- | --- | --- | --- | --- | --- | --- | --- | --- | --- | --- | --- | --- | --- |
| Cl.NC(=O)c1csc([C@@H]2O[C@H](CO)[C@@H](O)[C@H]2N)n1 | 30.26 | 81.99 | 16.6 | 11.13 | 6.88 | 15.16 | 7.67 | 2.61 | 3.6 | 5.11 | 47.22 | 78.24 | 11.52 | 16.22 | 44.32 | 4.53 | 33.29 | 11.26 | 10.71 | 35.02 | IC50 ([12]; hela): > 100 µM; IC50 ([13]; raji): 9.28 µM; Activity [23]: 22.33%; Activity [24]: 66.48%; IC50 ([25]; hl-60): 20 nM; Activity [26]: 6.22%; Activity [27]: 24.41%; Activity [28]: 2.16%; Activity [29]: 14.5%; Activity [30]: 8.99%; Activity [31]: 66.3%; IC50 ([32]; k562): > 100000 nM |
| [N-]=[N+]=N[C@@H]1[C@H](O)[C@@H](CO)O[C@H]1c1nc(C(N)=O)cs1 | 38.06 | 85.6 | 47.06 | 10.9 | 5.99 | 11.6 | 4.8 | 2.93 | -0.82 | 0.69 | 42.8 | 83.58 | 34.23 | 31.53 | 42.24 | 3 | 35.04 | 11.82 | 10.73 | 42.67 | IC50 [33]: > 100 µM; IC50 ([12]; Homo sapiens, HeLa, 72 h): 4.08 µM; IC50 ([13]; Homo sapiens, Raji, 72 h): > 100 µM; IC50 [34]: > 100 µM; IC50 [35]: 4 nM; Activity [23]: 16.67%; Activity [24]: 103.8%; IC50 ([25]; Homo sapiens, HL-60, 72 h): > 100000 nM; Activity [26]: 5.33%; Activity [27]: 70.23%; Activity [28]: 12.4%; IC50 [36]: > 100 µM; Activity [29]: 17.3%; Activity [30]: 10.94%; Activity [31]: 74.34%; IC50 ([32]; Homo sapiens, K562, 72 h): 310 nM |
